For orientation: IC50 means the concentration that gives 50% inhibition. For orientation: inhibition means the percentage by which the read-out fell short of the control. A word on the AUC(0-inf): it is total exposure, with the tail of the curve extrapolated. Low readings indicate low exposure, high ones high exposure. A word on the Tmax: it is the time from dosing to the highest level. What is called Cmax is the maximum level reached in the sampled fluid or tissue.

Series [1] has as its target T1, Sodium-dependent proline transporter (Homo sapiens, UniProt Q99884).
T1 sequence (Q99884 whole entry): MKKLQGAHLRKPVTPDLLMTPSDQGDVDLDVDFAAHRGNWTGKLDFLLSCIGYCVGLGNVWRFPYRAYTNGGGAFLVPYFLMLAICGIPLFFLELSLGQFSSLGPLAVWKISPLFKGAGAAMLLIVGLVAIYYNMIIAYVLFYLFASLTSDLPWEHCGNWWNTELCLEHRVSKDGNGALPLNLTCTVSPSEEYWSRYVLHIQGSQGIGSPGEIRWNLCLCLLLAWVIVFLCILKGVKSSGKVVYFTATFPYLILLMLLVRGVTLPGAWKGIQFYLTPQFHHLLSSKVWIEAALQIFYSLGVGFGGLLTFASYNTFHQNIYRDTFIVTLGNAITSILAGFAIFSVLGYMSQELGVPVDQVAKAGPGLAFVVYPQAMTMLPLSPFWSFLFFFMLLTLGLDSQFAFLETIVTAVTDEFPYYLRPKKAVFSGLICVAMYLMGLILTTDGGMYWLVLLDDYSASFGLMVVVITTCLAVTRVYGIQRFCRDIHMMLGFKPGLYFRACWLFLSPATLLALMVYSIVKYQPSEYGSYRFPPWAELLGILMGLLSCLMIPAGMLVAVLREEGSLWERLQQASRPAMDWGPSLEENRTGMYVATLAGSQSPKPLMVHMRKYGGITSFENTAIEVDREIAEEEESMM
Nature of the series: Inhibition of human high-affinity L-proline transporter expressed in COS1 cells by [3H]proline uptake assay. Type of series: cell-based, COS-1.

A short description of series [2]: Stability in mouse liver S9 fraction assessed as remaining parent compound level after 30 mins. The series is classed as ADME, subcellular. The following applies: read-out: Stability. In outline: (§1)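 Compound incubated 30 min with S9 fraction of mouse liver homogenate; parent compound remaining measured.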
The nature of series [3]: Protein binding in plasma (unknown origin) by equilibrium dialysis assay. Type of series: ADME, cell-free. The following applies: read-out: PPB (converted). The procedure, abridged: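 Plasma protein binding measured by equilibrium dialysis.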
On the technique in general: Equilibrium dialysis compares concentrations on both sides of a semipermeable membrane.

Series [4] deals with T2, Sodium-dependent dopamine transporter (Homo sapiens, UniProt Q01959). Put plainly: Inhibition of DAT (unknown origin).
T2 sequence (Q01959 whole entry): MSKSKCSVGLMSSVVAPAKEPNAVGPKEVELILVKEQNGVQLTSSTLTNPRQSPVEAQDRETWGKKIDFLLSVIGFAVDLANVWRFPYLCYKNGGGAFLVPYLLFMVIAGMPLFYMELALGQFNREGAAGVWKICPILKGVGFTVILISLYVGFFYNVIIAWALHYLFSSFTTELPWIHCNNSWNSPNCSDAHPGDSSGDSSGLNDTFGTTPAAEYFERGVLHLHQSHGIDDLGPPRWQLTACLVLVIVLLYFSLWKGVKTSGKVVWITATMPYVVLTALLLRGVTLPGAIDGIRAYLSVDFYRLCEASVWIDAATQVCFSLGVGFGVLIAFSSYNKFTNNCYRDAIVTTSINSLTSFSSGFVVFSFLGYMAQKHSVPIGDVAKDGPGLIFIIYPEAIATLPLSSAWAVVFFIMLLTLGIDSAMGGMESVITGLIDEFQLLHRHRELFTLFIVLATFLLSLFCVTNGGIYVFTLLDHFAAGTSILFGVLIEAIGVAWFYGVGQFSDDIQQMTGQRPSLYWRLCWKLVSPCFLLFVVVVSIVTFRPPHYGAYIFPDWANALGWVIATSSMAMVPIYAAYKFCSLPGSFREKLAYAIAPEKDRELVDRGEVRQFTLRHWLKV
Series [5] can be described thus: Inhibition of GlyT (unknown origin). Also on record: species or system Homo sapiens.
A short description of series [6]: Stability in mouse liver homogenates assessed as remaining parent compound level after 30 mins. Type of series: ADME, tissue-based. The following applies: liver homogenate, read-out: Stability. In outline: as §1
The subject of series [7] is Mus musculus. Put plainly: Toxicity in mouse assessed as induction of lethargy at 1 mg/kg, iv. Type of series: organism-based. Also on record: dose 1 mg/kg, route intravenous. The following applies: in vivo. In outline: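 Mice dosed IV at 1 mpk and observed for lethargy.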
The target in another series is hERG (KCNH2) (Homo sapiens, UniProt Q12809). Put plainly: Inhibition of human ERG at 10 uM.
Chain of hERG (KCNH2) (Q12809 whole entry): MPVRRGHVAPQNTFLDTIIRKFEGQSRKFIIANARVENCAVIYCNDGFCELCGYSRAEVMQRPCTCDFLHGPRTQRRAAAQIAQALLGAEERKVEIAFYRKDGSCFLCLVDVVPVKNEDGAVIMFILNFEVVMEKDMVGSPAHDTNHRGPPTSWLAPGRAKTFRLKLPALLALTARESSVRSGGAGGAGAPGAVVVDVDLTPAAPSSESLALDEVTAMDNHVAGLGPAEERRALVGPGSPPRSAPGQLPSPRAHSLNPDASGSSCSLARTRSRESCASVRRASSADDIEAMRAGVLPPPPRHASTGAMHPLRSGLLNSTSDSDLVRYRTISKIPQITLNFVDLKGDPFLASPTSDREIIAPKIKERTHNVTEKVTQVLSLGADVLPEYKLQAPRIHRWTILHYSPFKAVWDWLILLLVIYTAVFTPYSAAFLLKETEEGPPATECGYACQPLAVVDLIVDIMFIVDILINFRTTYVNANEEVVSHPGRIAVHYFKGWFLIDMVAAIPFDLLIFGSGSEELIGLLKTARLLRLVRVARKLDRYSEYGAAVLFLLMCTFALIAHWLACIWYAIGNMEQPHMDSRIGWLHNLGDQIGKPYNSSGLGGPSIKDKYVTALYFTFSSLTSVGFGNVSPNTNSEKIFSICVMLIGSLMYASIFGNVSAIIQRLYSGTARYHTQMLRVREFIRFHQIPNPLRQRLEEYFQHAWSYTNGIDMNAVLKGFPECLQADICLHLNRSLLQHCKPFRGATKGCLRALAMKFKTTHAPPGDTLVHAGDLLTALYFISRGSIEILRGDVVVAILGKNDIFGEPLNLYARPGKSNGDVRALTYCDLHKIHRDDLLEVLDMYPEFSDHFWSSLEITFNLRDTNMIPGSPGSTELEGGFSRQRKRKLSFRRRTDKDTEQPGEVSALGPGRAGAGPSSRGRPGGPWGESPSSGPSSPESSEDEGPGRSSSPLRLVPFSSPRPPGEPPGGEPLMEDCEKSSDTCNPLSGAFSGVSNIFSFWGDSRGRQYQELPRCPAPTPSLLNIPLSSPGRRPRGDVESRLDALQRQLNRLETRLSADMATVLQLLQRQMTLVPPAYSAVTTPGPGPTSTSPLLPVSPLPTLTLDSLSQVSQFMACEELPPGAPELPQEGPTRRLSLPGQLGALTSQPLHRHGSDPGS
Series [8] is described as follows: Drug level in albino C57BL/6 mouse brain at 100 mg/kg, po after 6 hrs. The series is classed as ADME, organism-based. More on the design: dose 100 mg/kg, route oral. The following applies: read-out: Drug uptake.
Series [9] has as its system Mus musculus. Nature of the series: Toxicity in albino C57BL/6 mouse at 100 mg/kg, po. The series is classed as organism-based. Also on record: dose 100 mg/kg, route oral. The following applies: in vivo.
Series [10] in a line: Ratio of drug level in brain to plasma in albino C57BL/6 mouse at 100 mg/kg, po after 6 hrs. Type of series: ADME, organism-based. Also on record: dose 100 mg/kg, route oral. The following applies: read-out: BPR.
Series [11] deals with Mus musculus. Put plainly: Induction of cognitive improvement in albino C57BL/6 mouse trace conditioning model assessed as improvement in response to conditioned stimulus at 100 mg/kg, po. The series is classed as functional, organism-based. More on the design: dose 100 mg/kg. The procedure, abridged: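 C57 mice (n = 13) given 100 mpk PO alongside a vehicle control group; fear conditioning with context freezing portion scored as response to conditioned stimulus; statistical comparison with vehicle by P value.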

A short description of series [12]: AUC (0 to infinity) in albino C57BL/6 mouse at 100 mg/kg, po. Type of series: ADME, organism-based. More on the design: time infinity, dose 100 mg/kg, route oral. The following applies: plasma. In outline: (§2)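 Single oral administration at 100 mpk to C57BL/6 albino mice; plasma exposure parameters (Tmax, Cmax, AUC) derived.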
Series [13] can be described thus: Tmax in albino C57BL/6 mouse at 100 mg/kg, po. The series is classed as ADME, organism-based. Also on record: dose 100 mg/kg, route oral. The following applies: in vivo. In outline:
as §2

Series [14] concerns the target T2, Sodium-dependent dopamine transporter. Put plainly: Inhibition of DAT (unknown origin) at 10 uM.
The nature of series [15]: Cmax in albino C57BL/6 mouse at 100 mg/kg, po. Type of series: ADME, organism-based. Also on record: dose 100 mg/kg, route oral. The following applies: in vivo. In outline:
as §2

The subject of series [16] is Mus musculus. Put plainly: Toxicity in albino C57BL/6 mouse assessed as effect on open field trial parameters at 100 mg/kg, po. The series is classed as organism-based. Also on record: dose 100 mg/kg, route oral. The following applies: in vivo.

Activity calls are given as the source filed them. No cut-off for these calls is given here. Bounds are passed on as bounds.

With `N#Cc1cccc(-c2ccc(C(=O)N3CCN(c4ncccn4)CC3)cc2)c1`, the half-maximal inhibitory concentration (IC50) in series [1] was determined as 190 nM.
In the case of `O=C(c1ccc(-c2ccccc2)cc1)N1CCN(c2ccccn2)CC1`, half-maximal inhibition in series [1] (IC50) required 160 nM. In addition, the remaining at 0.5 h in series [2] amounted to 53%.
`O=C(c1ccc(C2CCCCC2)cc1)N1CCN(c2ncccn2)CC1`: the half-inhibitory concentration (IC50) in series [1] worked out at 7010 nM.
Still for that read-out and setting: in the case of `Cc1ccnc(N2CCN(C(=O)c3ccc(-c4ccccc4)cc3)CC2)n1` it was 270 nM.
Turning to `O=C(c1ccc(-c2cccc(C(F)(F)F)c2)cc1)N1CCN(c2ncccn2)CC1`, the IC50 in series [1] came to 71 nM.
Same read-out and setting: the figure for `Cc1csc(-c2ccc(C(=O)N3CCN(c4ncccn4)CC3)cc2)c1` is 34 nM.
Take `CCc1ccc(-c2ccc(C(=O)N3CCN(c4ncccn4)CC3)cc2)cc1`: the IC50 in [1] stood at 77 nM.
`O=C(c1ccc(-c2ccc(Cl)cc2)cc1)N1CCN(c2ncccn2)CC1` gave an IC50 in series [1] of 52 nM. Besides, in [3], the fraction unbound is 0.022.
In series [1], `O=C(c1ccc(-c2ccccc2)cc1)N1CCN(c2cnccn2)CC1` gave an IC50 of 1300 nM.
`C[C@@H]1CN(c2ncccn2)CCN1C(=O)c1ccc(-c2ccc(Cl)cc2)cc1`: the half-maximal inhibitory concentration (IC50) in series [1] was determined as 57 nM.
Still for that read-out and setting: in the case of `COc1ccc(-c2ccc(C(=O)N3CCN(c4ncccn4)CC3)cc2)cc1` it was 230 nM; in that of `N#Cc1ccc(-c2ccc(C(=O)N3CCN(c4ncccn4)CC3)cc2)cc1`, 190 nM.
In turn, `Cc1ccc(-c2ccc(C(=O)N3CCN(c4ncccn4)CC3)cc2)s1` yielded an IC50 in series [1] of 61 nM.
The same measure, in the same setting: the figure for `O=C(O)C1CN(c2ncccn2)CCN1C(=O)c1ccc(-c2cccc(Cl)c2)cc1` (stereo not given) is 128 nM; for `O=C(c1ccc(-c2ccc(Cl)s2)cc1)N1CCN(c2ncccn2)CC1` it is 150 nM.
In series [1], `O=C(c1ccccc1-c1ccccc1)N1CCN(c2ncccn2)CC1` returned an IC50 of 6010 nM.
Same read-out and setting: the figure for `CC1CN(c2ncccn2)CC(C)N1C(=O)c1ccc(-c2cccc(Cl)c2)cc1` (stereo not given) is 24 nM.
As for `O=C(c1ccc(-c2cccc(Cl)c2)cc1)N1CCN(c2ncccn2)CC1`, the figures for the IC50 in series [4], in series [1] and in series [5] were 3400 nM, 36 nM and more than 10000 nM, respectively. Also, in [3], the fraction unbound is 0.008. In [2], the remaining at 0.5 h is 90%.
Turning to `Cc1ccccc1-c1ccc(C(=O)N2CCN(c3ncccn3)CC2)cc1`, the 50% inhibitory concentration (IC50) in series [1] is 653 nM.
Molecule `CC(C)(C)C1CN(c2ncccn2)CCN1C(=O)c1ccc(-c2cccc(Cl)c2)cc1` (stereo not given) gave an IC50 in series [1] of 700 nM.
The same measure, in the same setting: the figure for `O=C(c1ccc(-c2ccccc2)cc1)N1CCN(c2nccs2)CC1` is 146 nM.
In series [1], `O=C(c1ccc(Oc2ccccc2)cc1)N1CCN(c2ncccn2)CC1` displayed a half-inhibitory concentration (IC50) of 1950 nM.
Same read-out and setting: the figure for `O=C(c1ccc(-c2cccc(Cl)c2)cc1)N1CC2CC1CN2c1ncccn1` (stereo not given) is 1340 nM.
`O=C(c1ccc(-c2ccccc2C(F)(F)F)cc1)N1CCN(c2ncccn2)CC1`: 1260 nM corresponded to half-maximal inhibition in series [1] (IC50).
In [1], `Cc1ccc(-c2ccc(C(=O)N3CCN(c4ncccn4)CC3)cc2)cc1` returned an IC50 of 34 nM.
As to `O=C(c1cccc(-c2ccccc2)c1)N1CCN(c2ncccn2)CC1`, the IC50 in series [1] is 1880 nM.
As to `O=C(c1ccc(NCc2ccccc2)cc1)N1CCN(c2ncccn2)CC1`, the remaining at 0.5 h in series [6] came out at 63%. Also, in series [1], the IC50 was determined as 870 nM. Also, the fraction unbound in [3] was 0.05.
For `O=C(c1ccc(-c2cccc(Cl)c2)cc1)N1C2CCC1CN(c1ncccn1)C2`, the IC50 in series [4] was 6100 nM; in [1], 18 nM; in series [5] it was more than 10000 nM. Also, the Activity result with Mus musculus [7] is “Toxic”. At hERG (KCNH2), this molecule showed an inhibition at 10 µM of 59%. Further, the remaining at 0.5 h in series [2] amounted to 70%.
On to `O=C(c1ccc(-c2ccccc2)cc1)N1CCN(c2ccccc2)CC1`, for which, in series [1], the IC50 worked out at 1480 nM.
Same read-out and setting: in the case of `O=C(c1ccc(-c2ccccc2)cc1)N1CCN(c2ncccn2)CC1` it was 280 nM; in that of `O=C(c1ccc(-c2cccc(OC(F)(F)F)c2)cc1)N1CCN(c2ncccn2)CC1`, 73 nM; in that of `O=C(c1ccc(-c2cccc(Cl)c2)cc1)N1CC2CN(c3ncccn3)CC2C1` (stereo not given), 36 nM.
On the same count and under the same terms, the figure for `O=C(c1ccc(-c2cccc(Cl)c2)cc1)N1CCCN(c2ncccn2)CC1` is 89 nM; for `CC1CN(C(=O)c2ccc(-c3ccccc3)cc2)CCN1c1ncccn1` (stereo not given) it is 477 nM; for `O=C(c1ccc(-c2cccc(Cl)c2)cc1)N1CCN(c2ncccn2)CC1CO` (stereo not given) it is 76 nM.
Consider `O=C(c1ccc(-c2cccc(Cl)c2)cc1)N1CC2CCC(C1)N2c1ncccn1`, for which, in [8], the concentration at 6 h worked out at 2260 ng/mL. Besides, the Activity result with Mus musculus [9] and with Mus musculus [16] was “Non-toxic” each time. In [1], the IC50 turned out to be 27 nM. Further, in series [10], the Kp at 6 h was 1.7. Besides, in the series on Mus musculus [11], the result was inactive. Moreover, the total exposure AUC(0-inf) in series [12] worked out at 24000 ng·h/mL. In series [13], the Tmax was 22.8 min. Also, in series [14], the inhibition result is “inactive”. In addition, the Cmax in series [15] was 4500 ng/mL. Also, in [2], the remaining at 0.5 h worked out at 75%.
With `O=C(c1ccc(OCc2ccccc2)cc1)N1CCN(c2ncccn2)CC1`, the remaining at 0.5 h in series [6] came out at 45%. Moreover, in [1], the IC50 amounted to 270 nM.
`C[C@H]1CN(c2ncccn2)CCN1C(=O)c1ccc(-c2ccc(Cl)cc2)cc1` registered an IC50 in series [1] of 21 nM.
Still for that read-out and setting: the figure for `O=C(c1ccc(-c2ccccc2)cc1)N1CCN(c2nccc(C(F)(F)F)n2)CC1` is 2180 nM; for `O=C(c1ccc(-c2ccccc2)cc1)N1CCN(c2cccnn2)CC1` it is 5000 nM; for `CC1(C)CN(c2ncccn2)CCN1C(=O)c1ccc(-c2cccc(Cl)c2)cc1` it is 53 nM.

(Values after ChEMBL document CHEMBL3352673, “Novel inhibitors of the high-affinity L-proline transporter as potential therapeutic agents for the treatment of cognitive disorders” (Bioorg Med Chem Lett, 2014).)
